# Measured values as given in ChEMBL document CHEMBL1138398, “Design and synthesis of novel bis(L-amino acid) ester prodrugs of 9-[2-(phosphonomethoxy)ethyl]adenine (PMEA) with improved anti-HBV activity” (Bioorg Med Chem Lett, 2007).
# Assays:
# HepG2 = assay: Cytotoxicity against HepG2 2.2.15 cells; assay type: functional; details: Homo sapiens
# Procedure, shortened: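 HepG2 2.2.15 cells exposed to compound; CC50 defined as the concentration causing 50% extinction of the cells.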
# [1] = Selectivity index, ratio of CC50 for HepG2 2.2.15 cells to EC50 for HBV; assay type: functional
# Procedure, shortened: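 In HepG2 2.2.15 cells: SI calculated as CC50 (50% extinction of the cells) divided by EC50 (50% inhibition of cytoplasmic HBV-DNA synthesis).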
# Hepatitis B virus = assay: Antiviral activity against HBV assessed as inhibition of cytoplasmic HBV-DNA synthesis; assay type: functional, organism-based
# Procedure, shortened: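 Run in HepG2 2.2.15 cells; EC50 taken as the concentration giving 50% inhibition of cytoplasmic HBV-DNA synthesis.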
# [2] = Metabolic stability assessed as half life in human plasma; assay type: ADME, cell-free
Compound,CC50 (HepG2) [µM],Ratio CC50/EC50 [1],EC50 (Hepatitis B virus) [µM],half-life [2] [h]
CC(C)C[C@H](N)C(=O)SCCOP(=O)(COCCn1cnc2c(N)ncnc21)OCCSC(=O)[C@@H](N)CC(C)C.Cl,3410,16129,0.211,–
CC(C)[C@H](N)C(=O)OCOP(=O)(COCCn1cnc2c(N)ncnc21)OCOC(=O)[C@@H](N)C(C)C.Cl,3380,11094,0.304,–
Cl.Nc1ncnc2c1ncn2CCOCP(=O)(OCCOC(=O)[C@@H](N)Cc1ccccc1)OCCOC(=O)[C@@H](N)Cc1ccccc1,2590,8354,0.311,0.25
CC(C)(C)C(=O)OCOP(=O)(COCCn1cnc2c(N)ncnc21)OCOC(=O)C(C)(C)C.Cl,540,1044,0.517,0.75
Cl.Nc1ccn([C@@H]2CS[C@H](CO)O2)c(=O)n1,230,2850,0.0807,–
CC(C)[C@H](N)C(=O)OCCOP(=O)(COCCn1cnc2c(N)ncnc21)OCCOC(=O)[C@@H](N)C(C)C.Cl,2590,1974,1.31,2
Cl.Nc1ncnc2c1ncn2CCOCP(=O)(OCOC(=O)[C@@H](N)Cc1ccccc1)OCOC(=O)[C@@H](N)Cc1ccccc1,–,23312,0.659,–
CC(C)[C@H](N)C(=O)SCCOP(=O)(COCCn1cnc2c(N)ncnc21)OCCSC(=O)[C@@H](N)C(C)C.Cl,–,38167,0.752,–
C[C@H](N)C(=O)OCCOP(=O)(COCCn1cnc2c(N)ncnc21)OCCOC(=O)[C@H](C)N.Cl,1840,146,12.5,–
CC(C)C[C@H](N)C(=O)OCOP(=O)(COCCn1cnc2c(N)ncnc21)OCOC(=O)[C@@H](N)CC(C)C.Cl,8560,25111,0.341,–
CC(C)C[C@H](N)C(=O)OCCOP(=O)(COCCn1cnc2c(N)ncnc21)OCCOC(=O)[C@@H](N)CC(C)C.Cl,6640,69523,0.0952,4.5
Cl.Nc1ncnc2c1ncn2CCOCP(=O)(OCCSC(=O)[C@@H](N)Cc1ccccc1)OCCSC(=O)[C@@H](N)Cc1ccccc1,–,52727,0.208,–
C[C@H](N)C(=O)SCCOP(=O)(COCCn1cnc2c(N)ncnc21)OCCSC(=O)[C@H](C)N.Cl,2420,1548,1.56,–
Cl.NCC(=O)SCCOP(=O)(COCCn1cnc2c(N)ncnc21)OCCSC(=O)CN,259,25,10.2,–
